Results from the EternaBench riboswitch data.

Test system: MS2 coat protein
Test: apparent Kd, MS2 coat protein; higher = weaker binding; RNA-MaP array
Procedure, shortened: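 With or without input ligand, designed RNAs transcribed on an Illumina sequencing chip from sequenced DNA templates were incubated at room temperature with fluorescently labeled MS2 coat protein at 1.5 nM to 3 μM. The buffer was Tris-HCl pH 7.5 with KCl, MgCl2, BSA, DTT, tRNA and Tween20, and incubation ran 0.8–1.5 h at the lowest and 10–20 min at the highest concentrations. Apparent Kd is reported as the median of fits to binding curves from individual clusters. Designs measured on fewer than 10 clusters are not included.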

[1] = designed as: OFF switch for flavin mononucleotide, no ligand
[2] = ligand present: flavin mononucleotide, designed as: OFF switch for flavin mononucleotide
[3] = designed as: ON switch for flavin mononucleotide, no ligand
[4] = ligand present: flavin mononucleotide, designed as: ON switch for flavin mononucleotide
[5] = designed as: ON switch for tryptophan, no ligand
[6] = ligand present: tryptophan, designed as: ON switch for tryptophan
[7] = designed as: OFF switch for tryptophan, no ligand
[8] = ligand present: tryptophan, designed as: OFF switch for tryptophan

Sequence | apparent Kd [1] | apparent Kd [2] | apparent Kd [3] | apparent Kd [4] | further results
ACUAGCAUAGGAUAUCACCACAGGUACAUGAGGAUCACCCAUGUGAGACUAGCUAGCUGCUGAGAAGGAUGAAAGG | 27.9 nM | 23.6 nM | – | – | –
AGAGUUAUUGAGAAGGAAACAUUGACAUGAGGAUCACCCAUGUACUUGGCUAAGGAGCCGAGUGUUUAGGAUAUCAUUCAGAUA | – | – | 25.6 nM | 9.33 nM | –
AAGCGACGUGACGCCUACAUGAGGAUCACCCAUGUAUGAAACAGAAGGUCCCGGAACCUUUACCGGAAGGAUAUGUAUCGUGCU | 9.18 nM | 7.78 nM | – | – | –
CCGUACCCGGAGAAGGAAGUCGUUGGAUGGCCAACAUGAGGAUCACCCAUGUGAUUUCAACUUACUUAGGAUAUCCAAAAUGAG | – | – | 58.4 nM | 24.1 nM | –
GAGGUAACGUAGAAGGCGAGGGCAAUACCUGUUCGAGGAUAUACUAUUAGACAUGAGGAUCACCCAUGUGGAGAUUGAUCGUCA | 241 nM | 339 nM | – | – | –
CAUUUACAUGAGGAUCACCCAUGUUAUUCUACCCAAGGAUAUCGGGAAAGUAGAACAAGUCGAGAAGGUGGUGCGC | – | – | 29.5 nM | 25.6 nM | –
GCGACUCUCGUGAAGCGACAUGAGGAUCACCCAUGUAACACUAGAAGGAGGCACGAUACGAUGUCCUAGGAUAUAGACACGGCU | 27.8 nM | 26.4 nM | – | – | –
UUACAUACCUUAGGAUAUCAUCGUAGUAGGGCAAUAUAACAUGAGGAUCACCCAUGUCUCGUGCGUGAGAAGGAAGAACGUCAU | – | – | 32.7 nM | 27.8 nM | –
AGUUACAUGAGGAUCACCCAUGUCCGGUUGCGAGGACCGGUACGGCCGCCACUCGGGUACAUCCCAGAAAAUACUGAAUGCCUGC | – | – | – | – | apparent Kd [5]: 55.4 nM; apparent Kd [6]: 51 nM
AUGAUGUAAGGAUAUUGCGCGAUGUUUACCAUUGGUCUGCACAAGAAGGUACAUGAGGAUCACCCAUGUGGGCC | 27.9 nM | 39.9 nM | – | – | –
GUGCAAAACCAGAAGGGACAUUAAAGGGUAAAGUCAGGAUAUGGCACAUGAGGAUCACCCAUGUAGACUAGACGCGUUAUUUUC | – | – | 9.99 nM | 9.11 nM | –
GCACGGCUAGAGAAGGGAAGGUGGAAGAGAUGUGAGGGACAUGAGGAUCACCCAUGUCUUACGAUUCAGGAUAUCUGAGAGGCU | 10.2 nM | 10.3 nM | – | – | –
GGAAAGUCUGAGAAGGGAUGAAGACAUGAGGAUCACCCAUGUGAAGGCCACUGGCUCCACAAGUAUCAGGAUAUCAGCAUAGCG | – | – | 36.3 nM | 20.6 nM | –
AUCGGUAAAACUCAGGAUAUAGAAAUAGACACAUGAGGAUCACCCAUGUUAACUACACAAAGAAUCUAGAAGGGAGCAGGUGUCUA | – | – | 78.2 nM | 44.9 nM | –
UAGAGCCAGUCGGCCGCCACUCUCCAUAUGUGAGCCUUUAAGUUCUACAUGAGGAUCACCCAUGUGAGGACCGGGACCGAAUCUA | – | – | – | – | apparent Kd [7]: 60.3 nM; apparent Kd [8]: 80.7 nM
UUCCUUGUCGAGAAGGAAUGGCACUUGAGGCGAUUAGGAUAUCGAUACAUGAGGAUCACCCAUGUUGUGUCUCAUAGUAUGACA | 12 nM | 12.4 nM | – | – | –
ACAUGAGGAUCACCCAUGUAAAUGAUAUGUCACCAUGAUGUUAGAAGGAAAGCGGAAAGUCAAUUUUAGGAUAUAAUGUAUUGA | – | – | 11.9 nM | 8.51 nM | –
AAAUACAUGAGGAUCACCCAUGUCAAUAAUCGAGGACCGGUACGGCCGCCACUCGAUCGGCCAAGAAAAUGAAAGAUGAUCUCUA | – | – | – | – | apparent Kd [5]: 26.9 nM; apparent Kd [6]: 30.7 nM
CGAGUGUGAGGAUAUCAGUUCAAUAGGGCUACGCCGUGUCGUGAGAAGGCACAUGAGGAUCACCCAUGUAAUAA | 58.3 nM | 122 nM | – | – | –
ACCCAGACAUGAGGAUCACCCAUGUAAAUAGAGUACAUCAGGAGAAGGUUCAAAGGGCCUACCCGAAAGGAUAUCCUCGGCGUA | – | – | 30.8 nM | 25.7 nM | –
UAGCGGACUGUGAGGAUAUAGCAAAUUCAACAAUUCUAGAAGGCACAUGAGGAUCACCCAUGUAGAGUGAUUAA | 38.5 nM | 70.7 nM | – | – | –
ACAUCUUGUACGGCCGCCACUAACAGAUUCAGCGUCGGAGCCAACUACAUGAGGAUCACCCAUGUUAGGACCGGGUACUGUCCAC | – | – | – | – | apparent Kd [7]: 17.7 nM; apparent Kd [8]: 34.9 nM
CGUUCAGUCCAGCGGUUACAUGAGGAUCACCCAUGUUUAGAGAGAAGGGUUGGCACCAGGAUGUAACAGGAUAUCUCGCUUACG | – | – | 171 nM | 71.5 nM | –
